{"data": "Published values from different studies", "note": "Protocols differ between the studies behind these lines."}
{"Structure (SMILES)": "O=C(O)CN1C(=O)/C(=C/c2ccc(-c3ccc(N(c4ccccc4)c4ccccc4)cc3)c3ccccc23)NC1=S", "organism": "Micrococcus luteus", "observed": "microbial killing", "technique": "broth dilution", "strain": "ATCC10240", "endpoint": "MBC", "result": "> 1000 µg/mL"}
{"Structure (SMILES)": "Cc1nn(-c2nc3ccc(Cl)cc3s2)c2c1C(=O)c1ccccc1-2", "organism": "Staphylococcus aureus", "observed": "microbial growth", "technique": "well diffusion", "strain": "NCIM5021", "concentration": "1000 µg/mL", "endpoint": "inhibition zone", "result": "11 mm"}
{"Structure (SMILES)": "C#Cc1cccc(Nc2ncnc3cc(OC)c(OCCCCCCC(=O)NO)cc23)c1", "organism": "Staphylococcus aureus", "observed": "microbial growth", "strain": "NCTC8325", "endpoint": "MIC", "result": "> 30 µM"}
{"Structure (SMILES)": "Cc1ccc2nc(-n3nc(CC(C)C)c4c3-c3ccccc3C4=O)sc2c1", "organism": "Staphylococcus aureus", "observed": "microbial growth", "technique": "well diffusion", "strain": "NCIM5021", "concentration": "1000 µg/mL", "endpoint": "inhibition zone", "result": "14 mm"}
{"Structure (SMILES)": "O=C1NC(=S)S/C1=C\\c1ccc(-c2ccc(N(c3ccccc3)c3ccccc3)cc2)cc1", "organism": "Micrococcus luteus", "observed": "microbial killing", "technique": "broth dilution", "strain": "ATCC10240", "endpoint": "MBC", "result": "500 µg/mL"}
{"Structure (SMILES)": "CC(C)c1nn(-c2nc3ccc(Br)cc3s2)c2c1C(=O)c1ccccc1-2", "organism": "Staphylococcus aureus", "observed": "microbial growth", "technique": "well diffusion", "strain": "NCIM5021", "concentration": "500 µg/mL", "endpoint": "inhibition zone", "result": "11 mm"}
{"Structure (SMILES)": "Cc1ccc(C(C)C)cc1OS(=O)(=O)c1ccc([N+](=O)[O-])cc1", "organism": "Escherichia coli", "observed": "microbial growth", "technique": "broth dilution", "strain": "ATCC25922", "endpoint": "IC50", "result": "176 µg/mL"}
{"Structure (SMILES)": "O=C(O)CN1C(=O)/C(=C/c2ccc(-c3ccc(N(c4ccccc4)c4ccccc4)cc3)cc2)NC1=S", "organism": "Staphylococcus aureus", "observed": "microbial killing", "technique": "broth dilution", "strain": "ATCC43300", "endpoint": "MBC", "result": "3.9 µg/mL"}
{"Structure (SMILES)": "O=C1C=C(OCc2cn(-c3ccc([N+](=O)[O-])cc3)nn2)C(=O)c2ccccc21", "organism": "Escherichia coli", "observed": "microbial growth", "technique": "broth dilution", "strain": "ATCC25922", "endpoint": "IC50", "result": "396 µg/mL"}
{"Structure (SMILES)": "O=C1NC(=O)/C(=C/c2ccc(-c3ccc(F)cc3O)o2)S1", "organism": "Staphylococcus aureus", "observed": "microbial growth", "strain": "NCTC8325", "endpoint": "MIC", "result": "> 30 µM"}
{"Structure (SMILES)": "O=C1C=C(OCc2cn(-c3ccc(Cl)cc3)nn2)C(=O)c2ccccc21", "organism": "Escherichia coli", "observed": "microbial growth", "technique": "broth dilution", "strain": "ATCC25922", "endpoint": "IC50", "result": "306 µg/mL"}
{"Structure (SMILES)": "O=C(O)CN1C(=O)/C(=C/c2c3ccccc3c(-c3ccc(N(c4ccccc4)c4ccccc4)cc3)c3ccccc23)NC1=S", "organism": "Micrococcus luteus", "observed": "microbial killing", "technique": "broth dilution", "strain": "ATCC10240", "endpoint": "MBC", "result": "> 1000 µg/mL"}
{"Structure (SMILES)": "Cc1ccc(C(C)C)cc1OS(=O)(=O)c1cccs1", "organism": "Escherichia coli", "observed": "microbial growth", "technique": "broth dilution", "strain": "ATCC25922", "endpoint": "IC50", "result": "149 µg/mL"}
{"Structure (SMILES)": "CC(C)Cc1nn(-c2nc3ccc(Br)cc3s2)c2c1C(=O)c1ccccc1-2", "organism": "Staphylococcus aureus", "observed": "microbial growth", "technique": "well diffusion", "strain": "NCIM5021", "concentration": "1000 µg/mL", "endpoint": "inhibition zone", "result": "21 mm"}
{"Structure (SMILES)": "O=C(O)CN1C(=O)/C(=C/c2ccc(-c3ccc(N(c4ccccc4)c4ccccc4)cc3)cc2)SC1=S", "organism": "Staphylococcus aureus", "observed": "microbial killing", "technique": "broth dilution", "strain": "ATCC25923", "endpoint": "MBC", "result": "31.3 µg/mL"}
{"Structure (SMILES)": "CNC(=O)c1cc(Oc2ccc(NC(=O)Nc3cccc4ccccc34)cc2)ccn1", "organism": "Staphylococcus aureus", "observed": "microbial growth", "strain": "NCTC8325", "endpoint": "MIC", "result": "> 100 µM"}
{"Structure (SMILES)": "Cc1nn(-c2nc3ccccc3s2)c2c1C(=O)c1ccccc1-2", "organism": "Staphylococcus aureus", "observed": "microbial growth", "technique": "well diffusion", "strain": "NCIM5021", "concentration": "500 µg/mL", "endpoint": "inhibition zone", "result": "11 mm"}
{"Structure (SMILES)": "Cc1ccc(C(C)C)cc1OCc1cn(-c2ccc(C(=O)O)cc2)nn1", "organism": "Escherichia coli", "observed": "microbial growth", "technique": "broth dilution", "strain": "ATCC25922", "endpoint": "IC50", "result": "15.3 µg/mL"}
{"Structure (SMILES)": "O=c1cc(-c2cccc3c2Sc2ccccc2S3)oc(N2CCOCC2)c1", "organism": "Staphylococcus aureus", "observed": "microbial growth", "strain": "NCTC8325", "endpoint": "MIC", "result": "> 30 µM"}
{"Structure (SMILES)": "O=C1NC(=S)N/C1=C\\c1ccc(-c2ccc(N(c3ccccc3)c3ccccc3)cc2)cc1", "organism": "Staphylococcus aureus", "observed": "microbial killing", "technique": "broth dilution", "strain": "ATCC43300", "endpoint": "MBC", "result": "> 1000 µg/mL"}
{"Structure (SMILES)": "Cc1ccc2nc(-n3nc(C)c4c3-c3ccccc3C4=O)sc2c1", "organism": "Staphylococcus aureus", "observed": "microbial growth", "technique": "well diffusion", "strain": "NCIM5021", "concentration": "1000 µg/mL", "endpoint": "inhibition zone", "result": "12 mm"}
{"Structure (SMILES)": "COc1cc(OC)c(/C=C/S(=O)(=O)Cc2ccc(OC)c(NCC(=O)O)c2)c(OC)c1", "organism": "Staphylococcus aureus", "observed": "microbial growth", "strain": "NCTC8325", "endpoint": "MIC", "result": "> 30 µM"}
{"Structure (SMILES)": "Cc1nn(-c2nc3ccc(Br)cc3s2)c2c1C(=O)c1ccccc1-2", "organism": "Staphylococcus aureus", "observed": "microbial growth", "technique": "well diffusion", "strain": "NCIM5021", "concentration": "125 µg/mL", "endpoint": "inhibition zone", "result": "10 mm"}
{"Structure (SMILES)": "Cc1ccc(C(C)C)cc1OS(=O)(=O)c1ccccc1", "organism": "Escherichia coli", "observed": "microbial growth", "technique": "broth dilution", "strain": "ATCC25922", "endpoint": "IC50", "result": "113 µg/mL"}
{"Structure (SMILES)": "Cc1c(CN2CCN(C(=O)[C@H](C)O)CC2)sc2c(N3CCOCC3)nc(-c3cnc(N)nc3)nc12", "organism": "Staphylococcus aureus", "observed": "microbial growth", "strain": "NCTC8325", "endpoint": "MIC", "result": "> 30 µM"}
{"Structure (SMILES)": "O=C1NC(=S)N/C1=C\\c1ccc(-c2ccc(N(c3ccccc3)c3ccccc3)cc2)c2ccccc12", "organism": "Micrococcus luteus", "observed": "microbial killing", "technique": "broth dilution", "strain": "ATCC10240", "endpoint": "MBC", "result": "> 1000 µg/mL"}
{"Structure (SMILES)": "Nc1ncnc2c1c(-c1cccc(OCc3ccccc3)c1)cn2C1CC(CN2CCCC2)C1 (stereo in doubt)", "organism": "Staphylococcus aureus", "observed": "microbial growth", "strain": "NCTC8325", "endpoint": "MIC", "result": "> 30 µM"}
{"Structure (SMILES)": "COc1ccc2nc(-n3nc(CC(C)C)c4c3-c3ccccc3C4=O)sc2c1", "organism": "Staphylococcus aureus", "observed": "microbial growth", "technique": "well diffusion", "strain": "NCIM5021", "concentration": "250 µg/mL", "endpoint": "inhibition zone", "result": "12 mm"}
{"Structure (SMILES)": "Cc1onc(-c2ccccc2)c1C(=O)N[C@@H]1C(=O)N2[C@@H]1SC(C)(C)[C@@H]2C(=O)O", "organism": "Staphylococcus aureus", "observed": "microbial growth", "strain": "NCTC8325", "endpoint": "MIC", "result": "2.5 µM"}
{"Structure (SMILES)": "O=C(O)CN1C(=O)/C(=C/c2c3ccccc3c(-c3ccc(N(c4ccccc4)c4ccccc4)cc3)c3ccccc23)SC1=S", "organism": "Micrococcus luteus", "observed": "microbial killing", "technique": "broth dilution", "strain": "ATCC10240", "endpoint": "MBC", "result": "125 µg/mL"}
